Active and inactive are the calls of the source.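 The calls were made as follows: active = inhibition of the enzyme above 50%; inactive = the rest.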
Target: Aspartyl aminopeptidase (Plasmodium falciparum (isolate 3D7)) (UniProt Q8I2J3)
Experiment: inhibition of purified P. falciparum M18AAP – biochemical, fluorescence, powder samples, assay provider, late-stage follow-up (AID 492974)
Conditions: recombinant PfM18AAP, H-Glu-NHMec fluorogenic substrate; at 5 µM; active compounds read high
In short: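 system = recombinant Plasmodium falciparum M18 aspartyl aminopeptidase (rPfM18AAP), purified enzyme | input = rPfM18AAP at 1 µg/mL final | detection = kinetic fluorescence of NHMec release, excitation 370 nm, emission 460 nm, 1-min reads | reagent = fluorogenic substrate H-Glu-NHMec, 50 µM final | timing = 10 min compound–enzyme preincubation, then 30 min kinetic read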

Aspartyl aminopeptidase (Plasmodium falciparum (isolate 3D7)), sequence (Q8I2J3 whole entry, looked up): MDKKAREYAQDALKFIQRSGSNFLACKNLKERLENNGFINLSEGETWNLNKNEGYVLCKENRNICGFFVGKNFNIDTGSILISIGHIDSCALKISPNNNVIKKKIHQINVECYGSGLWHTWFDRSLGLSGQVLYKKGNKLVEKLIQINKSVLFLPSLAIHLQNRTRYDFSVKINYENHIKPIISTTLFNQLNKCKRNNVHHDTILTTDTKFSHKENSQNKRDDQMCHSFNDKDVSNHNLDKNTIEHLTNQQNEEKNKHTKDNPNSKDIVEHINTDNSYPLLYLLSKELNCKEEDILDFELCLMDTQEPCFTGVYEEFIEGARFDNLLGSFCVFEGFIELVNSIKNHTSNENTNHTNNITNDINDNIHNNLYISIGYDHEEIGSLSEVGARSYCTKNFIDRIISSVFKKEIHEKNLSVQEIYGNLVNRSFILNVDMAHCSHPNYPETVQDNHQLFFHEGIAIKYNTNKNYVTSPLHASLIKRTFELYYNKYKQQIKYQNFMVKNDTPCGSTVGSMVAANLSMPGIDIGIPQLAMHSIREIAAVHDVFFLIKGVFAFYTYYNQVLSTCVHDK

Compound: Oc1ccc(C2=Nn3c(nnc3-c3ccco3)SC2)cc1O
- inhibition: 52%

Compound: Oc1ccc(CCNc2c3ccccc3nc3ccccc23)cc1O
- inhibition: 52%

Compound: O=c1[nH]c(CSc2ncn[nH]2)nc2ccccc12
- inhibition: 0% (inactive)

Compound: O=C(Nc1ccccc1Cl)Nn1cnnc1
- inhibition: 35% (inactive)

Compound: Cc1ccc([N+](=O)[O-])cc1-c1[nH]c(-c2ccc(O)c(O)c2)nc1-c1ccccc1
- inhibition: 83%

Compound: O=C(CSc1nn(-c2ccccc2)c(=S)s1)Nn1cnnc1
- inhibition: 15% (inactive)

Compound: Cc1ccc(Cl)cc1NC(=O)Nn1cnnc1
- inhibition: 35% (inactive)

Compound: O=C(Nc1ccc(Cl)cc1Cl)Nn1cnnc1
- inhibition: 48% (inactive)

Compound: Cc1cc(OCC(=O)Nn2cnnc2)ccc1Br
- inhibition: 55%

Compound: COc1ccc(NC(=O)NNC(=O)CCc2ccc(O)c(O)c2)cc1OC
- inhibition: 23% (inactive)

Compound: O=C(Nn1cnnc1)c1csc2ccccc12
- inhibition: 22% (inactive)

Compound: O=C(O)CSc1ncn[nH]1
- inhibition: 0% (inactive)

Compound: CN1C(=O)N(c2cccc3ccccc23)C(n2cncn2)C1(C)C (stereo unspecified)
- inhibition: 5% (inactive)

Compound: O=C(Nc1ccc(Br)cc1Cl)Nn1cnnc1
- inhibition: 71%

Compound: O=C(Nc1ccc([N+](=O)[O-])cc1)Nn1cnnc1
- inhibition: 59%

Compound: O=C(NC(=S)Nn1cnnc1)c1ccccc1Br
- inhibition: 15% (inactive)

Compound: O=C(Nc1cccc(Cl)c1Cl)Nn1cnnc1
- inhibition: 29% (inactive)

Compound: O=C(Nc1ccc(Cl)c(Cl)c1)Nn1cnnc1
- inhibition: 63%

Compound: COc1cc([N+](=O)[O-])ccc1NC(=O)Nn1cnnc1
- inhibition: 4% (inactive)

Compound: CC1=NNC(=O)/C1=C\c1cn(-c2ccccc2)nc1-c1ccc(F)cc1
- inhibition: 9% (inactive)

Compound: COc1ccc(Cl)cc1NC(=O)Nn1cnnc1
- inhibition: 22% (inactive)

Compound: O=C(Nc1cccc(C(F)(F)F)c1)Nn1cnnc1
- inhibition: 27% (inactive)

Compound: COC(=O)CN(n1cnnc1)S(=O)(=O)c1ccccc1
- inhibition: 0% (inactive)

Compound: O=C(CNC(=O)c1ccccc1)NCCc1ccc(O)c(O)c1
- inhibition: 50%

Compound: CC1(C)CC(=O)c2c(oc3cc(O)c(O)cc23)C1
- inhibition: 29% (inactive)

Compound: OC(Cn1cnnc1)c1ccccc1 (stereo unspecified)
- inhibition: 19% (inactive)

Compound: COC(=O)c1cc(C(=O)Nn2cnnc2)cc([N+](=O)[O-])c1
- inhibition: 48% (inactive)

Compound: Oc1ccc(-c2cn3ccccc3n2)cc1O
- inhibition: 42% (inactive)

Compound: O=C(Nc1cc(Cl)ccc1Cl)Nn1cnnc1
- inhibition: 54%

Compound: CN1CCc2cccc3c2[C@@H]1Cc1ccc(O)c(O)c1-3
- inhibition: 35% (inactive)

Compound: S=C(Nc1cc(Cl)ccc1Cl)Nn1cnnc1
- inhibition: 24% (inactive)

Compound: Oc1ccc(-c2csc(-c3cccnc3)n2)cc1O
- inhibition: 81%

Compound: CCOC(=O)C1=C(CS(=O)(=O)c2ccc(F)cc2)NC(=O)NC1c1ccc(O)c(O)c1 (stereo unspecified)
- inhibition: 58%

Compound: NCCc1ccc(O)c(O)c1
- inhibition: 40% (inactive)

Compound: O=C(Nn1cnnc1)c1ccccc1-c1ccccc1
- inhibition: 21% (inactive)

Compound: Cc1c(Cl)cccc1NC(=O)Nn1cnnc1
- inhibition: 10% (inactive)

Compound: CS(=O)(=O)c1ccc2c(c1)sc1nc(=O)c(/C=C3/C=CC(=O)C(O)=C3)c(N)n12
- inhibition: 55%

Compound: COc1cc(Br)cc(/C=N/c2ncn[nH]2)c1O
- inhibition: 0% (inactive)

Compound: Cc1ccc(Cl)cc1NC(=S)Nn1cnnc1
- inhibition: 17% (inactive)

Compound: COc1cc([N+](=O)[O-])ccc1NC(=S)Nn1cnnc1
- inhibition: 52%

Compound: O=c1c2c([N+](=O)[O-])cc([N+](=O)[O-])cc2sn1Cc1ccccc1
- inhibition: 44% (inactive)

Compound: Cc1cc(C)cc(C(=O)n2cnnc2N)c1
- inhibition: 0% (inactive)

Compound: O=C(CSc1nnc(-c2ccccc2)o1)Nn1cnnc1
- inhibition: 58%

Compound: O=C(CSc1ncn[nH]1)OCN1C(=O)c2ccccc2C1=O
- inhibition: 0% (inactive)

Compound: Cc1cc(=O)[nH]c(SCC(=O)c2ccc(O)c(O)c2)n1
- inhibition: 0% (inactive)

Compound: O=C(CSc1ncn[nH]1)Nc1nc(-c2ccccc2)ns1
- inhibition: 7% (inactive)

Compound: Cc1nc2ccccn2c1C(=O)NNC(=O)Nc1ccccc1
- inhibition: 11% (inactive)

Compound: O=C(CSc1nc2ccccc2c(=O)[nH]1)c1ccc(O)c(O)c1
- inhibition: 10% (inactive)

Compound: CC(C)n1c(SCC(=O)Nc2nncs2)nnc1-c1ccco1
- inhibition: 5% (inactive)

Compound: Cc1nc(-c2ccc(O)c(O)c2)cs1
- inhibition: 74%

Compound: Nc1nncn1C(=O)CCCOc1ccc(Cl)cc1Cl
- inhibition: 0% (inactive)

Compound: COc1ccc2nc(C)cc(SCC(=O)N/N=C/c3ccc(O)c(O)c3)c2c1
- inhibition: 63%

Compound: CCc1ccccc1NC(=S)Nn1cnnc1
- inhibition: 6% (inactive)

Compound: Cc1ccc(-n2c(O)c(/C=N/n3cnnc3)c3ccccc3c2=O)cc1
- inhibition: 18% (inactive)

Compound: COC(=O)CN(n1cnnc1)S(=O)(=O)c1ccc(C)cc1
- inhibition: 0% (inactive)

Compound: O=C(COc1ccccc1C(=O)N/N=C/c1ccc(O)c(O)c1)N/N=C/c1ccc(O)c(O)c1
- inhibition: 76%

Compound: Oc1ccc(-c2csc(-c3ccccc3)n2)cc1O
- inhibition: 90%

Compound: CC1(C)CC2(CC(c3ccccc3F)c3ccc(O)c(O)c3O2)NC(=S)N1 (stereo unspecified)
- inhibition: 50%

Compound: Br/C(C=Nn1cnnc1)=C\c1ccccc1
- inhibition: 17% (inactive)

Compound: Oc1cc(O)c2c(c1)O[C@H](c1ccc(O)c(O)c1)[C@H](O)C2
- inhibition: 49% (inactive)

Compound: O=C(O)c1cn[nH]c1-n1cnnn1
- inhibition: 2% (inactive)

Compound: Cc1ccc(NC(=S)Nn2cnnc2)c(C)c1
- inhibition: 3% (inactive)

Compound: COc1cccc(-c2cc(C(=O)Nn3cnnc3)c3ccccc3n2)c1
- inhibition: 25% (inactive)

Compound: Cc1cc(C)n2c(=S)[nH]nc2n1
- inhibition: 30% (inactive)

Compound: Oc1ccc(/C=C/c2cc(O)cc(O)c2)cc1
- inhibition: 50%

Compound: COC(=O)CN(n1cnnc1)S(=O)(=O)c1ccccc1Cl
- inhibition: 26% (inactive)

Compound: COc1cccc2c(SCC(=O)N/N=C/c3ccc(O)c(O)c3)cc(C)nc12
- inhibition: 51%

Compound: O=c1[nH]c(=S)[nH]c(O)c1/C=C1\C=c2ccccc2=N1
- inhibition: 42% (inactive)

Compound: CCC(C)c1ccc(O)c(N)c1 (stereo unspecified)
- inhibition: 65%

Compound: Cc1cccc(NC(=S)Nn2cnnc2)c1C
- inhibition: 13% (inactive)

Compound: O=[N+]([O-])c1cc([N+](=O)[O-])c2cccnc2c1Oc1ccccc1O
- inhibition: 16% (inactive)

Compound: CCN(CC)S(=O)(=O)c1ccc(C(=O)Nn2cnnc2)cc1
- inhibition: 26% (inactive)

Compound: O=C(O)c1ccc(O)c(O)c1
- inhibition: 21% (inactive)

Compound: O=c1c(O)c(-c2ccc(O)c(O)c2)oc2cc(O)cc(O)c12
- inhibition: 43% (inactive)

Compound: O=S(=O)(Nn1cnnc1)c1ccccc1
- inhibition: 10% (inactive)

Compound: COc1ccc(C(=O)n2cnnc2N)cc1
- inhibition: 4% (inactive)
